MsrA inh = inhibitors of bovine MsrA. purified bovine MsrA, absorbance read-out. inhibition, % at 15.5 µM. actives 0.75% (n = 360,000). AID 651718
bovine MsrA act = bovine methionine sulfoxide reductase A activation. actives 0.3% (n = 360,000). AID 602163. activation, % at 10.6 µM. purified bovine MsrA, absorbance read-out; in the data active = activation above about 7.5%
A1 inh = inhibitors of the anti-apoptotic protein A1, read as caspase activation; MEF A1-2A-BIM cells, Caspase-Glo 3/7 luminescence, 3 h; percent of clofoctol response, vehicle zero; caspase activation, % (concentration not given with the values); actives 0.066% (n = 330,000); AID 2462;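 active = over half of replicate activation scores above 10%, or exactly half above 10 with the replicate mean above 10; inconclusive = replicate mean below 10 yet half the replicates above 10; inactive = over half of replicates below 10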
proCasp7 act = counter-screen: procaspase-7 (human) activation. recombinant procaspase-7, Ac-DEVD-pNA absorbance 405 nm; D23A/D198A/D206A triple mutant, cannot self-cleave; scale: DMSO 0, 5 µM enzyme 100. activation, % at 8.5 µM. actives 0.093% (n = 330,000). AID 463210. P55210;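 active = percent activation above the screen-wide mean plus 3 SD, cut at about 25% in these data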
Target sequence (P55210 whole entry D23A/D198A/D206A): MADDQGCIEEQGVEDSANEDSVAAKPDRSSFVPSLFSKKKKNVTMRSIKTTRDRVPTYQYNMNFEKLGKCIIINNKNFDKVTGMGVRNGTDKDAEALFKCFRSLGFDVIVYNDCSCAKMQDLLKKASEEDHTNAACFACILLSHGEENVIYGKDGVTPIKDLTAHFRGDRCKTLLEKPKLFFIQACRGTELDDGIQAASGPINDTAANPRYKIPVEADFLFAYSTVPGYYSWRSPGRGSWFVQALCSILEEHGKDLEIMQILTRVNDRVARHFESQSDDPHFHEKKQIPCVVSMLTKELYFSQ
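Test system: Procaspase-7 triple mutant (PC-7 D3A). Also added: Ac-DEVD-pNA substrate, 400 µM as added. Schedule: 1 h enzyme–compound preincubation and 2 h substrate reaction, both 25 °C. Signal: p-Nitroaniline absorbance at 405 nm, read at 0 and 120 min. Control set: low DMSO alone, high DMSO plus 5 µM PC-7.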
proCasp3 act = activators of human procaspase-3 | actives 0.11% (n = 330,000) | activation, % at 8.5 µM | AID 463141 | recombinant procaspase-3 D3A, Ac-DEVD-pNA absorbance 405 nm | P42574;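 active = activation above the mean of all tested compounds plus 3 SD, cut at about 21% in these data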
Target sequence (P42574 whole entry D9A/D28A/D175A): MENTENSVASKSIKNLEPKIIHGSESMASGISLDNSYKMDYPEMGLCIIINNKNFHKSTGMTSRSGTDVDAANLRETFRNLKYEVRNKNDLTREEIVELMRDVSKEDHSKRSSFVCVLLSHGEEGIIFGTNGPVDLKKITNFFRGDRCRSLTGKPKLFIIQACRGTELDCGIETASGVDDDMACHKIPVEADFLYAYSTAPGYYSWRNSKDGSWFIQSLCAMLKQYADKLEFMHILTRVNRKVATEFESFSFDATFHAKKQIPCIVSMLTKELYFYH
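Test system: Procaspase-3 D3A mutant, all three cleavage aspartates alanine | Dosing: Single dose, 8.5 µM nominal compound, 0.8% DMSO | Schedule: 1 h preincubation, 2 h reaction | Technique: 405 nm absorbance of p-nitroaniline, reads at 0 and 120 min | Repeats: One well per compound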
MsrA inh confirm = confirmation of bovine MsrA inhibitors | shares compounds with MsrA inh | purified bovine MsrA, absorbance read-out | actives 41% (n = 2,300) | inhibition, % at 15.5 µM;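 note: coupled to thioredoxin reductase with NADPH and selenocystamine and DMSO as substrate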
Of the large screens only hits and unclear results are named; the others gave an inactive call (follow-up assays come after a bar, where shown). Hits are enriched below; roughly 1.2% of the tested compounds scored in any of these assays. Cut-off read from the data, not from the text of the source, unless noted: active = inhibition above about 4.5%; inactive = the rest.

CCN(CC)CCCN1C(=O)C(=O)/C(=C(/O)c2ccccc2)C1c1cc(OC)ccc1OC (configuration not stated)	MsrA inh 18.6 | MsrA inh confirm 6.4
COC(=O)c1cccc2c([N+](=O)[O-])c(NC(C)=O)cc(C(=O)OC)c12	none (no result: bovine MsrA act, A1 inh, proCasp7 act, proCasp3 act)
COc1ccccc1C(=O)N1CCC2CCN(C(=O)c3ccccc3)C2C1 (configuration not stated)	none (no result: bovine MsrA act, A1 inh, proCasp7 act, proCasp3 act)
COc1ccc(/C=N/N=C2/NC(=O)C(CC(=O)O)S2)cc1OCc1ccccc1Cl (configuration not stated)	MsrA inh 6.5 | MsrA inh confirm 6.4
Cn1ccc2c(-c3ccc4c(c3)OCCO4)cc3c(c21)C1CCC3C1 (configuration not stated)	none (no result: A1 inh, proCasp7 act, proCasp3 act)
CC1(C(=O)NS(=O)(=O)c2cccc(OC(F)F)c2)CCN1C(=O)CCc1cccs1 (configuration not stated)	none (no result: A1 inh, proCasp7 act, proCasp3 act)
O=c1oc2ccccc2c(NCc2ccccc2)c1[N+](=O)[O-]	MsrA inh 5.8 | MsrA inh confirm 5.0
O=C(Cc1ccc(NC(=O)C2CCN(C(=O)C3CCCCC3)CC2)cc1)Nc1ccc(C(=O)N2CCOCC2)cc1	none (no result: A1 inh, proCasp7 act, proCasp3 act)
Cc1nc(C)c(C(=O)N/N=C/c2c[nH]c3ccccc23)s1	none (no result: MsrA inh)
CCN(CC)S(=O)(=O)c1ccc(N/N=C/c2ccc(O)cc2)nc1	MsrA inh 5.7 | MsrA inh confirm 4.9
Cc1ccc(S(=O)(=O)N2CCCc3nc(-c4ccc(Br)cc4)ccc32)cc1	none (no result: bovine MsrA act, A1 inh, proCasp7 act, proCasp3 act)
Cc1cc(N2CCc3ccccc32)n2ncnc2n1	MsrA inh 5.3 (no result: A1 inh) | MsrA inh confirm inactive
COc1cc(/C=N/n2c(C)nc3ccccc3c2=O)ccc1O	MsrA inh 5.4 | MsrA inh confirm inactive
CN(C)c1ccc(/C=N/NC(=O)CCCCCNC(=O)c2ccccc2)cc1	MsrA inh 4.8 | MsrA inh confirm inactive
COc1ccc(S(=O)(=O)Nc2nc3c(s2)C(=O)CC(C)(C)C3)cc1	none
O=C(O)c1ccc([N+](=O)[O-])c2c1C(=O)c1ccccc1C2=O	none
COc1ccc(/C=N/Nc2nonc2N)cc1	none
COc1cc(/C=N/NC(=S)Nc2cccc(C(=O)O)c2)ccc1O	MsrA inh 5.1 | MsrA inh confirm 5.6
Cc1cc([N+](=O)[O-])ccc1Nc1nc2ccccc2n2cnnc12	MsrA inh 6.4 | MsrA inh confirm 8.3
C=CCn1c(O)c(CN2CCCCC2)c(C)c(C#N)c1=O	none
S=c1nccc(-c2ccc3c(c2)CCO3)[nH]1	MsrA inh 5.6 | MsrA inh confirm inactive
CN(C)c1ccc(/C=N/NC(=O)c2ccccc2)cc1	MsrA inh 4.7 | MsrA inh confirm inactive
COc1ccc(/C=N/NC(=O)c2ccc(CSc3nncn3C)cc2)cc1OC	MsrA inh 4.8 | MsrA inh confirm inactive
O=C(Nc1ccc([N+](=O)[O-])cn1)c1ccc(Br)o1	MsrA inh 5.6 | MsrA inh confirm inactive
CCc1nnc(NC(=O)CCS(=O)(=O)c2ccc(C)cc2)s1	none
NC1=NC(=O)/C(=C/c2cn(CCC(=O)O)nc2-c2ccc(F)cc2)S1	MsrA inh 5.0 | MsrA inh confirm inactive
COc1ccc(C(=O)NC(C)c2ccccc2)cc1Br (configuration not stated)	none
N#Cc1c(-n2cccc2C=O)sc2c1CCCC2	MsrA inh 11.2 | MsrA inh confirm 10.0
O=C1NC(=Nc2ccc(O)cc2)S/C1=C/c1ccco1	MsrA inh 4.7 | MsrA inh confirm 4.7
Cc1cc(C(=O)N/N=C/c2ccccc2)c(C)o1	none
O=C(COc1ccccc1)N/N=C/c1sc(=O)n(Cc2cccc(C(=O)O)c2)c1Cl	none
Cc1cc(NCCc2c[nH]c3ccccc23)ccc1Nc1cccnc1	none (no result: bovine MsrA act, A1 inh, proCasp7 act, proCasp3 act)
CC(=O)COc1ccc2c(-c3ccccc3)cc(=O)oc2c1C	MsrA inh 19 | MsrA inh confirm 22
COc1ccc(CN2C(=O)CSCC2(C)C(=O)Nc2c(C)cccc2C)cc1 (configuration not stated)	none (no result: bovine MsrA act, A1 inh, proCasp7 act, proCasp3 act)
CCNc1nc(NCC)nc(N/N=C/c2ccc(OC)cc2)n1	none
O=C(CCN1CCN(C(=O)c2ccco2)CC1)Nc1ccc(F)cc1	none
O=C(c1cnc2sccn2c1=O)N1CCc2ccccc2C1	MsrA inh 4.8 | MsrA inh confirm inactive
COc1ccc(CN=C(C#N)C2=C(O)c3ccccc3C2=O)cc1	none
COc1ccccc1Cc1c(-c2ccc(C)cc2)nc2ccc(C)cn12	none (no result: bovine MsrA act, A1 inh, proCasp7 act, proCasp3 act)
COc1ccc(/C=N/Nc2cc(=O)n(C)c(=O)n2C)cc1OC	MsrA inh 4.7 | MsrA inh confirm 4.7
C/C(CCC(=O)O)=N/Nc1ccc([N+](=O)[O-])cc1[N+](=O)[O-]	MsrA inh 13.3 | MsrA inh confirm 9.8
COc1ccc2[nH]c(C(=O)N/N=C/c3ccccc3OC)cc2c1	MsrA inh 5.8 | MsrA inh confirm 5.4
O=Cc1cscc1[B-](F)(F)F	none (no result: bovine MsrA act, A1 inh, proCasp7 act, proCasp3 act)
CCOc1ccc2[nH]c(C(=O)N/N=C/c3ccccc3OC)cc2c1	none
N#Cc1cc([N+](=O)[O-])cnc1NCC(O)CO (configuration not stated)	MsrA inh 5.4 | MsrA inh confirm inactive
COc1ccccc1NS(=O)(=O)c1cc(-c2cnc(C3CC3)o2)ccc1C	none
COCC1CN(CCc2ccc(F)cc2)S(=O)(=O)c2c(F)cccc2O1 (configuration not stated)	none (no result: bovine MsrA act, A1 inh, proCasp7 act, proCasp3 act)
COc1ccc(/C=N/Nc2nc(C)nc(N)n2)cc1	MsrA inh 4.7 | MsrA inh confirm inactive
Cc1cc(C(=O)N/N=C/C=C/c2ccccc2)c(C)o1	MsrA inh 4.7 | MsrA inh confirm inactive
COc1ccc(/C=N/NC(=S)SC)cc1OC	MsrA inh 6.2 | MsrA inh confirm inactive
CCCN1C2CCCC1CC(NC(=O)c1cc(OC)cc(OC)c1)C2 (configuration not stated)	none
Cc1c(OCC(=O)C(C)(C)C)ccc2c(-c3ccccc3)cc(=O)oc12	none
Nc1[nH]c(C(=O)c2ccccc2)c(-c2ccc3ccccc3c2)c1C(=O)NCc1ccc(-c2ccccc2)cc1	none (no result: bovine MsrA act, A1 inh, proCasp7 act, proCasp3 act)
COCCN(C(=O)COC(=O)CSc1ccc2ccccc2c1)c1c(N)n(Cc2ccccc2)c(=O)[nH]c1=O	none
CCOC(=O)c1cc2ccc(OC(=O)c3ccco3)cc2oc1=O	none
COc1ccc(NS(=O)(=O)c2cc(-c3cnc(C4CC4)o3)ccc2C)cc1	MsrA inh 10.8 | MsrA inh confirm 7.2

Source: PubChem BioAssay (several laboratories)
